Hits are enriched below; roughly 3.6% of the tested compounds scored in any of these assays.
Yeast lifespan up – compounds extending yeast replicative lifespan, primary screen, S. cerevisiae, OD615; S. cerevisiae growth with nicotinamide; deaD strain in restrictive glucose medium; 0.68% of 130,000 active; inhibition of the nicotinamide effect, % at 10 µM;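 active = inhibition above a set limit, placed 3 SD over the median of all compounds, cut at about 26% in these data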;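 note: 0% = nicotinamide-treated wells and 100% = cells grown without nicotinamide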
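Assay system: engineered S. cerevisiae DeaD replicative-lifespan strain, galactose-grown log-phase cells; Buffer or medium: CSMM-D glucose medium, restrictive; Probe or stimulus: nicotinamide 1.5 mM; Compound: single dose 10 µM compound, 0.25% DMSO; Schedule: 4 h preincubation then 48 h treatment at 30 °C; Technique: OD615 measurement.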
Measles CPE – compounds protecting cells from measles virus cytopathic effect, primary screen, measles RdRp inhibitor project, single point, MLSMR library, absorbance | Measles virus-infected cells, CPE protection | protection (pct of control), % at 4 µM | 1.5% of 140,000 active; in the data active = protection mostly above about 24%, no sharp cut-off; inactive = mostly below about 26%
RAM network inh – inhibitors of the yeast RAM network, primary screen, dse1pr::URA3 reporter, 5-FOA selection | S. cerevisiae dse1pr::URA3 reporter, 5-FOA growth OD615, 2 d; analog-sensitive cbk1-as2 kinase mutant strain | inhibition, % at 50 µM | 1.8% of 190,000 active | AID 868, 2007;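 active = inhibition above a set limit, 3 SD over mean compound inhibition, cut at about 8.4% in these data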;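 note: 0% = DMSO-only wells with no growth and 100% = 10 µM 1-NA-PP1 full growth; inhibition rescues growth on 5-FOA so higher OD means more RAM inhibition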
Yeast growth inh – growth inhibitors of yeast BB579 in restrictive medium, primary screen, yeast lifespan-shortening project, S. cerevisiae. OD615, 48 h. inhibition, % at 10 µM. 0.51% of 140,000 active;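 active = inhibition above a set limit, 3 SD over the mean compound inhibition, cut at about 44% in these data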
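Detection: OD615 turbidity measurement; Material: Saccharomyces cerevisiae DeaD strain BB579, replicative lifespan model yeast; Timing: 48 h exposure, 30 °C; Doses: single 10 µM dose; Medium: CSMM-D restrictive synthetic medium containing dextrose (glucose); Controls: amphotericin B at 10 µg/mL as positive control.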
RAM 5-FOA – 5-FOA growth of efflux-deficient control yeast, dose response, counter-screen for RAM network inhibitor project, S. cerevisiae, OD615 | shares compounds with RAM network inh | S. cerevisiae efflux-deficient reporter strain, 5-FOA growth OD615, 2 days | max inhibition, % | AID 1305, 2008 | 1,200 tested, under 10 active; call rule not given here;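 note: plate controls were vehicle for no effect and reference inhibitor for full effect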
* marks the source's active call; other numbers are inactive results; . = no result given.

SMILES | Yeast lifespan up | Measles CPE | RAM network inh | Yeast growth inh | RAM 5-FOA
N#Cc1ccc(CSc2nnc(-c3c[nH]c4ccccc34)n2-c2ccccc2)cc1 | . | . | 12.3* | . | 1.8
CCOC(=O)c1c(NC(=S)Nc2ccc(OC)cc2)sc2c1CCCCC2 | -3.2 | 15.0 | 15.0* | -56.6 | 1.8
COc1ccccc1CN1C(=O)c2ccccc2C1C(=O)NC1CCC(C)CC1 (configuration not stated) | . | . | 1.1 | . | .
C=CCN(CC=C)S(=O)(=O)c1ccc(NC(=O)COc2ccccc2OC)cc1 | . | 14.9 | 15.0* | -48.9 | 2.3
CCNC(=O)NC(=O)CN(C)c1ccccc1 | . | . | -0.1 | . | .
CCCCCCCCNC(=O)/C(C#N)=C/c1ccc(SC)cc1 | 6.5 | 9.5 | 12.5* | -57.2 | 3.3
COC(=O)Cc1ccc(N(Cc2ccccc2F)S(=O)(=O)c2ccc(Cl)cc2)cc1 | 13.7 | 27.8 | 15.5* | -76.4 | 1.1
Cc1ccc(OCc2nnc(SCC(=O)Nc3ccc4c(c3)OCCO4)n2Cc2ccco2)cc1 | -4.6 | 4.8 | 11.7* | -34.8 | 1.5
CC(OC(=O)C1CC1)C(=O)Nc1cc(C(F)(F)F)ccc1Cl (configuration not stated) | . | . | 1.4 | . | .
CCOC(=O)c1c(NCC2CCCO2)c2ccccc2[nH]c1=O (configuration not stated) | -2.2 | 3.6 | 0.7 | -15.9 | .
O=C1CCC(/C=C/c2ccccc2)=NN1Cc1ccc(Cl)c(Cl)c1 | -13.2 | 2.1 | 13.3* | -28.2 | 3.9
C=CCNC(=S)N/N=C/c1ccc(N(CC)Cc2ccccc2)cc1 | -1.2 | 3.7 | 15.1* | -12.9 | 3.1
COc1ccc(-c2nc3ccccc3c(=O)n2CCOc2c(C)cccc2C)cc1 | 13.1 | 4.1 | 17.1* | -53.2 | 6.4
Cc1cccc(CSC(Nc2ccc(F)cc2)=C(C#N)C#N)c1 | 1.6 | 5.2 | 7.3 | -71.9 | .
CCNC(=O)CC1C(=O)N(c2ccc(OC)cc2)C(=O)N1Cc1ccc(OC)cc1 (configuration not stated) | -13.0 | 6.6 | 3.5 | -40.6 | .
COc1ccc(N(C)S(=O)(=O)c2cccc(C(=O)NCC3CCCCC3)c2)cc1 | . | . | 12.8* | . | 1.8
CC1CCN(C(=O)N2c3ccccc3Sc3ccccc32)CC1 | 2.9 | 1.6 | 3.8 | -11.1 | .
O=C(NCc1ccccc1)c1cccc(COc2ccc(Cl)cc2)c1 | -12.3 | 7.2 | 4.5 | 6.5 | .
CC1(C)CC(C(CCN(Cc2ccccc2)C(=O)c2ccco2)c2ccc(F)cc2)CCO1 (configuration not stated) | 11.5 | 26.9 | 11.9* | -47.8 | 3.2
CCN(c1ccccc1)S(=O)(=O)c1ccc(Cl)c(C(=O)NCCc2ccc(OC)cc2)c1 | 2.1 | 4.0 | 12.3* | -14.6 | 2.6
O=C(OCC#CCSc1nnc(-c2ccc(Br)cc2)o1)c1cccs1 | 8.2 | 4.2 | 16.1* | -24.2 | 13.8
O=C(CSc1nncs1)NCc1ccc(F)cc1 | . | . | -1.0 | . | .
CCOC(=O)c1ccc(NC(=S)N(CCN2CCCCCC2)Cc2ccco2)cc1 | . | . | -0.7 | . | .
CN(C)c1nc(SCCOC(=O)COc2ccc(Cl)cc2Cl)nc(N(C)C)n1 | 0.5 | 105.1* | 11.6* | -29.1 | 3.1
COC(=O)c1ccc(C)c(NC(=O)CCc2ccc(OC)cc2)c1 | -4.4 | 9.1 | 1.9 | -28.8 | .
SMILES | Yeast lifespan up | Measles CPE | RAM network inh | Yeast growth inh | RAM 5-FOA
COc1ccc(/C=C/C(=O)c2ccccc2)cc1COc1ccc(F)cc1 | -11.3 | 2.9 | 18.8* | -51.7 | 5.9
CCCCn1nnc(NC(=S)NC(=O)c2ccc(-c3cccc(Cl)c3Cl)o2)n1 | 7.6 | 13.9 | 13.5* | -14.3 | 4.7
CS(=O)(=O)N(Cc1ccc(C(=O)NCCSCc2ccco2)cc1)c1ccccc1 | 21.6 | 3.4 | 11.7* | -67.3 | 2.4
CCOc1cc(NC(=O)c2ccccn2)c(OCC)cc1NC(=O)c1ccc(C)cc1 | . | . | 12.0* | . | 1.9
COc1ccc(CCNC(=O)c2cc3c(C)nccc3[nH]c2=O)cc1OC | . | . | 2.2 | . | .
O=C(/C=C/c1ccc(Br)cc1)N1CCN(c2cccc(C(F)(F)F)c2)CC1 | 7.2 | 20.6 | 12.4* | -36.1 | 3.1
Cc1ccc(Cl)cc1N1CCN(C(=O)CN(c2ccccc2)S(=O)(=O)N(C)C)CC1 | . | . | 2.7 | . | .
Cc1nn(C)c(C)c1CNC(=O)c1nn2c(c1Cl)NC(c1cccs1)CC2C(F)(F)F (configuration not stated) | -10.4 | 12.2 | 0.9 | -22.7 | .
C=CCSc1nc2ccccc2n1S(=O)(=O)c1ccc(Cl)cc1 | . | 0.8 | 2.7 | 2.9 | .
CCCCCCN1C=C/C(=C\C=C(C#N)C#N)c2ccccc21 | 14.5 | 6.0 | 16.7* | -22.2 | 3.6
Nc1nccc(-c2ccc(-n3cnc4ccccc43)cc2)n1 | . | . | -0.1 | . | .
CCn1c(SCc2nc3ccccc3c(=O)[nH]2)nc2ccccc21 | . | . | 12.2* | . | 4.8
CN(Cc1nc2ccccc2c(=O)[nH]1)Cc1nc2ccsc2c(=O)[nH]1 | . | . | 0.2 | . | .
COc1ccc(Cl)cc1NC(=S)NCCC(c1ccccc1)c1ccccc1 | -9.3 | 3.7 | -0.1 | 7.3 | .
Cc1ccc(S(=O)(=O)N(CCCO)CC(O)CON=C2c3ccccc3-c3ccccc32)cc1 (configuration not stated) | -0.8 | 1.9 | 13.3* | -25.3 | 3.3
COc1ccc(C(=O)/C=C/c2ccc(O)cc2)c(O)c1CC=C(C)C | -7.3 | 25.1* | 24.0* | -27.2 | 2.0
CCOc1nc(-c2ccccc2)ccc1-c1noc(COc2ccccc2)n1 | -17.0 | 11.0 | 17.2* | -34.6 | 4.7
COc1ccccc1/C=C(/C(=O)OCC(N)=O)c1ccccc1 | -3.2 | 1.9 | -1.1 | -2.6 | .
Cc1nn(C)c(Cl)c1CN1CCN(C2CCCC2)C(CCO)C1 (configuration not stated) | . | . | -0.4 | . | .
CC(=O)Nc1ccc(N=Cc2c(O)c(C(=O)Nc3ccccc3)cc3ccccc23)cc1 | . | . | 2.3 | . | .
NNC(=O)c1ccc(COc2ccc3c(c2)CCC3)cc1 | -5.2 | 12.5 | -0.7 | 30.4 | .
O=c1c2ccccc2sn1-c1cc(S(=O)(=O)N2CCOCC2)ccc1N1CCCC1 | -5.6 | 13.8 | 2.7 | -63.5 | .
CCc1ccc(NC(=O)CSc2nnc(-c3n[nH]c4ccccc34)n2-c2ccccc2)cc1 | -3.5 | 5.7 | 3.6 | -15.5 | .
Cc1nn(CCC#N)c2nc(C(F)(F)F)[nH]c(=O)c12 | -3.2 | 19.6 | 2.7 | -10.6 | .
O=c1c2ccccc2nc(SCc2cccc(F)c2)n1-c1cccc(S(=O)(=O)N2CCCC2)c1 | 8.0 | 7.7 | 12.7* | -32.5 | 1.9
COc1ccc(OC)c(-c2cc(C(=O)N3CCc4ccccc4C3)no2)c1 | 44.4* | 10.9 | 11.9* | -48.9 | 1.6
Cc1ccc(-c2nc(N)c3c(-c4ccc(C)cc4)nn(C(C)(C)C)c3n2)cc1 | -4.2 | 1.9 | 1.1 | -4.0 | .
COc1cc(S(=O)(=O)Nc2ccccc2)ccc1N=Cc1c(C)[nH]n(-c2ccc(C)cc2)c1=O | 0.4 | 16.8 | 13.4* | -23.4 | 1.2

Compound activity deposited in PubChem BioAssay by several laboratories.
